Screening results as filed in PubChem BioAssay.
M18AAP inhibitor: blocks P. falciparum M18 aspartyl aminopeptidase | recombinant PfM18AAP, H-Glu-NHMec fluorogenic cleavage | inhibition, % at 7.35 µM | 1.2% of 290,000 active;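 active means inhibition above the campaign mean inhibition over all tested compounds plus 3 SD, cut at about 28% in these data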;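 further: 0% = plate median of test compound wells and 100% = 2 mM ZnCl2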
NS3 helicase inh: blocks Hepatitis C virus NS3 helicase unwinding; NS3 helicase DNA unwinding, Cy5 molecular beacon fluorescence; inhibition, % at 10.9 µM; 0.56% of 290,000 active;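 active means inhibition above the mean of all tested compounds plus 3 SD, set per campaign, cut at about 35% in these data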;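 further: 0% = DMSO wells and 100% = thioflavine S control wells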
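Test system: hepatitis C virus NS3 helicase domain fragment enzyme. Also added: annealed dual-labelled DNA beacon duplex, ATP-started. Timing: 60 min unwinding reaction at 25 °C after ATP addition. Technique: Cy5 fluorescence. Measure: % inhibition of unwinding.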
EBNA-1 inh: blocks EBNA-1 binding to DNA; inhibition, % at 14.8 µM; EBNA-1 DNA binding, fluorescence polarization; 0.34% of 300,000 active; in the data active means inhibition above about 28%
ALR H2O2 inh: human ALR oxidase inhibition via reduced H2O2; P55789; purified ALR, DTT oxidation, H2O2 HRP-luminol luminescence; inhibition, % (no concentration beside the values); 3.8% of 290,000 active; AID 485317;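 active means mean replicate inhibition above about 79%, with every replicate also reaching it, limit read from the data; inconclusive means only one of the two criteria met; inactive means mean below limit and not every replicate reaching it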
Target sequence (P55789 whole entry, looked up): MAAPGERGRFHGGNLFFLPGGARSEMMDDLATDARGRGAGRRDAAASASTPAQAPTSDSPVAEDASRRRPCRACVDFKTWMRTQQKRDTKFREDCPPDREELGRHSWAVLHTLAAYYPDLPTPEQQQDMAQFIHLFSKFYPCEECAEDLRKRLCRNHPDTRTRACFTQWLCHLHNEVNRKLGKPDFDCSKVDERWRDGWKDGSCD
ZTA DNA inh: counter-screen for EBNA-1 inhibitors: inhibitors of Epstein-Barr virus ZTA | P03206 | ZTA-DNA binding, fluorescence polarization | inhibition, % at 11 µM | 0.15% of 320,000 active; in the data active means inhibition above about 33%
Target sequence (P03206 whole entry, looked up): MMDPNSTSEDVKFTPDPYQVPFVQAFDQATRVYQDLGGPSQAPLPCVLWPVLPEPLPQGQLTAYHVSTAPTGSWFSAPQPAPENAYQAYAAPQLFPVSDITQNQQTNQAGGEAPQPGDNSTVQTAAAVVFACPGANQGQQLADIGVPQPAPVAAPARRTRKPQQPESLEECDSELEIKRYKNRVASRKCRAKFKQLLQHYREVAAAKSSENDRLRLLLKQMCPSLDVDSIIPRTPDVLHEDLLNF
HCV core dimer: HCV core protein dimerization inhibition; TR-FRET GST/Flag-core106 dimerization, 1536-well; 0.33% of 300,000 active; inhibition, % at 5 µM; AID 1899;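 active means inhibition above the mean of all tested compounds plus 3 SD, set per screening campaign, cut at about 45% in these data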
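test system = GST/Flag-tagged HCV core106 proteins | probe or stimulus = Eu donor and XL665 acceptor anti-tag antibodies | times = compound-protein-antibody incubation 4 h at 22.5 °C | signal = TR-FRET, excitation 340 nm, emission 617 and 671 nm | measure = percent inhibition of core106 dimerization signal | controls = wells lacking GST-core106 and wells with excess unlabelled core106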
NS3 hel confirm: confirmation of Hepatitis C virus NS3 helicase inhibitors | 31% of 1,600 active | NS3 helicase DNA unwinding, Cy5 molecular beacon fluorescence | inhibition, % at 10.9 µM | shares compounds with NS3 helicase inh | AID 1943;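 active means inhibition above the mean of all tested compounds plus 3 SD, cutoff set per campaign, cut at about 36% in these data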
DNA FID counter: counter-screen for HCV NS3 helicase inhibitors: DNA intercalator displacement; shares compounds with NS3 helicase inh; DNA fluorescent intercalator displacement, fluorescence; inhibition, % at 7.9 µM; 4% of 1,600 active; AID 1945; in the data active means inhibition above about 37%;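 further: 0% = vehicle and 100% = reference compound; higher means more displacement of ethidium bromide from the DNA hairpin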
FID counter DR: displaces fluorescent intercalator from DNA, HCV helicase counter-screen | shares compounds with NS3 helicase inh | fluorescent intercalator displacement from DNA, fluorescence | IC50, µM | 120 tested, under 10 active; call rule not given here
* = called active by the depositor. Hits are enriched below; roughly 5.2% of the tested compounds scored in any of these assays.

`CCCCCCCC(=O)N/N=C/c1ccc([N+](=O)[O-])o1` gave M18AAP inhibitor -7.2, NS3 helicase inh 39.2*, EBNA-1 inh 4.8, ALR H2O2 inh -38.5, ZTA DNA inh 0.4, HCV core dimer 3.4, NS3 hel confirm -21.1 and DNA FID counter 3.8.
For O=C(c1ccccc1)C1CN(c2ccccc2)CC1c1ccc(Cl)cc1 (centres undefined) the results were M18AAP inhibitor 1.2, NS3 helicase inh 3.9, EBNA-1 inh 1.2, ALR H2O2 inh -3.9, ZTA DNA inh -5.4 and HCV core dimer 1.1.
Screening CCOC(=O)c1c(S(=O)(=O)NCCc2ccccc2)c(C)n(C)c1C returned M18AAP inhibitor -3.0, NS3 helicase inh 9.0, EBNA-1 inh -6.8, ALR H2O2 inh 0.2, ZTA DNA inh 1.5 and HCV core dimer 8.4.
CC(=O)c1sc(C(=O)O)c(-c2ccco2)c1-c1ccco1 was read as M18AAP inhibitor 30.3*, NS3 helicase inh 52.0*, EBNA-1 inh -5.5, ALR H2O2 inh -0.7, ZTA DNA inh 7.5, HCV core dimer -3.7, NS3 hel confirm 35.7 and DNA FID counter 39.0*.
Screening CCN(CC)CC(O)c1cccn1-c1ccc(CNC(=O)NC(C)C)cc1 (centres undefined) returned M18AAP inhibitor -13.2, NS3 helicase inh 38.6*, EBNA-1 inh -1.0, ALR H2O2 inh -0.8, ZTA DNA inh -15.2, HCV core dimer -8.5, NS3 hel confirm -16.0 and DNA FID counter -0.1.
Screening O=C(c1ccoc1)N1CCCC(N2CCN(c3ccc(F)cc3)CC2)C1 (centres undefined) returned M18AAP inhibitor -1.9, NS3 helicase inh -1.0, EBNA-1 inh -2.9, ALR H2O2 inh 53.2, ZTA DNA inh -4.6 and HCV core dimer 0.6.
Screening CC1(C)Cc2c(c(-c3ccco3)[nH]c(=O)c2C#N)CS1 returned M18AAP inhibitor -6.0, NS3 helicase inh 43.5*, EBNA-1 inh 4.9, ALR H2O2 inh -11.8, ZTA DNA inh -2.8, HCV core dimer -2.9, NS3 hel confirm 75.3* and DNA FID counter 6.7.
`CCN(CC)S(=O)(=O)c1ccc(NC2=NS(=O)(=O)c3ccccc32)cc1` gave M18AAP inhibitor 4.0, NS3 helicase inh 0.9, EBNA-1 inh 3.7, ALR H2O2 inh -7.7, ZTA DNA inh -1.8 and HCV core dimer -4.1.
`CCOC(=O)Cc1cc(=O)n2[nH]cc(-c3ccc(Cl)cc3)c2n1` gave M18AAP inhibitor 9.8, NS3 helicase inh 64.3*, EBNA-1 inh -4.8, ALR H2O2 inh 98.6*, ZTA DNA inh 8.5, HCV core dimer 4.0, NS3 hel confirm 84.3* and DNA FID counter 12.7.
`CCOC(=O)CSc1n[nH]c(-c2ccco2)n1` gave M18AAP inhibitor 0.1, NS3 helicase inh -3.0, EBNA-1 inh -7.3, ZTA DNA inh 6.4 and HCV core dimer 2.9.
COC(=O)c1ccc(C2C(C(=O)c3cc4ccccc4o3)=C(O)C(=O)N2c2cc(C)on2)cc1 (centres undefined) was read as M18AAP inhibitor 15.0, NS3 helicase inh 51.1*, EBNA-1 inh -3.5, ALR H2O2 inh 18.6, ZTA DNA inh 11.3, HCV core dimer 33.2, NS3 hel confirm 93.1* and DNA FID counter -29.0.
For CCn1cc(C(=O)O)c(=O)c2cc(F)c(N3CCN(C(=S)NC(=O)c4ccccc4Br)CC3)cc21 the results were M18AAP inhibitor -12.4, NS3 helicase inh 50.3*, EBNA-1 inh -17.7, ZTA DNA inh 9.6, HCV core dimer 7.2, NS3 hel confirm 11.8 and DNA FID counter 0.9.
Screening O=[N+]([O-])c1c(C(Cl)Cl)nn(-c2ccccc2)c1N1CCOCC1 returned M18AAP inhibitor -9.8, NS3 helicase inh 58.5*, EBNA-1 inh 13.0, ALR H2O2 inh 1.1, ZTA DNA inh 8.3, HCV core dimer 2.3, NS3 hel confirm -13.1 and DNA FID counter -11.6.
For CCOC(=O)c1ccc(N2C(=O)C(O)=C(C(C)=O)C2c2ccc([N+](=O)[O-])cc2)cc1 (centres undefined) the results were M18AAP inhibitor 15.1, NS3 helicase inh 45.3*, EBNA-1 inh -9.5, ALR H2O2 inh 13.4, ZTA DNA inh -0.1, HCV core dimer -2.6, NS3 hel confirm 36.3* and DNA FID counter -22.7.
CCOC(=O)Cc1csc(SCC(=O)N(CC(C)C)c2c(N)n(Cc3ccccc3)c(=O)[nH]c2=O)n1 was read as EBNA-1 inh 4.9, ALR H2O2 inh -11.3, ZTA DNA inh 15.3 and HCV core dimer 0.3.
For O=C1CC(Nc2ccc(N3CCOCC3)cc2)C(=O)N1c1cccc(C(F)(F)F)c1 (centres undefined) the results were M18AAP inhibitor 10.1, NS3 helicase inh 48.3*, EBNA-1 inh 7.5, ZTA DNA inh 4.6, HCV core dimer 4.3, NS3 hel confirm -8.2 and DNA FID counter -0.6.
`CCN(CC(=O)Nc1ccc(NC(C)=O)cc1)C(=O)CCCOc1ccc(C(C)(C)C)cc1` gave EBNA-1 inh 8.3, ALR H2O2 inh -5.7, ZTA DNA inh -14.3 and HCV core dimer -6.0.
COc1cc(/C=N/Nc2ccc(Cl)c(C(=O)O)c2)ccc1OCC(=O)N1C(C)CCCC1C (centres undefined) was read as M18AAP inhibitor 24.3, NS3 helicase inh 45.2*, EBNA-1 inh 0.3, ALR H2O2 inh -5.4, ZTA DNA inh -0.7, HCV core dimer 9.3, NS3 hel confirm 69.8* and DNA FID counter -9.1.
For CC(O)CNc1ccc([N+](=O)[O-])cc1S(=O)(=O)N1CCOCC1 (centres undefined) the results were M18AAP inhibitor 3.6, NS3 helicase inh -0.2, EBNA-1 inh 3.0, ALR H2O2 inh -18.1, ZTA DNA inh 3.4 and HCV core dimer -3.1.
For COc1ccc(/C=N/NC(=O)CSCC(=O)Nc2ccccc2)cc1 the results were M18AAP inhibitor -7.0, NS3 helicase inh 0.8, EBNA-1 inh -9.6, ALR H2O2 inh -5.3, ZTA DNA inh 1.3 and HCV core dimer 1.1.
For Cc1nc2cc(CO)ccc2n1C the results were M18AAP inhibitor 3.9, NS3 helicase inh 0.2, EBNA-1 inh 4.2, ALR H2O2 inh -1.7, ZTA DNA inh -17.9 and HCV core dimer -6.9.
Screening Cc1cc(Cl)ccc1-n1c(-c2cccnc2)n[nH]c1=S returned M18AAP inhibitor 20.2, NS3 helicase inh 14.2, EBNA-1 inh 3.4, ALR H2O2 inh 65.7, ZTA DNA inh -7.7 and HCV core dimer -0.2.
Screening O=C(NC(=S)Nc1ccc(O)cc1)c1ccccc1Cl returned M18AAP inhibitor -4.3, NS3 helicase inh 24.4, EBNA-1 inh -7.6, ZTA DNA inh 0.2 and HCV core dimer -1.5.
Screening Cc1cn(CC2COC(C)(C)O2)c(=O)[nH]c1=O (centres undefined) returned M18AAP inhibitor 0.5, NS3 helicase inh 37.9*, EBNA-1 inh 6.5, ALR H2O2 inh -3.7, ZTA DNA inh 13.6, HCV core dimer -2.9, NS3 hel confirm -1.7 and DNA FID counter 10.4.
